The results in this text go back to ChEMBL document CHEMBL4354849, “[1,2,5]Oxadiazolo[3,4-b]pyrazine-5,6-diamine Derivatives as Mitochondrial Uncouplers for the Potential Treatment of Nonalcoholic Steatohepatitis” (J Med Chem, 2020).

Series [1] is described as follows: Induction of mitochondrial uncoupling in rat L6 cells assessed as oxygen consumption rate measured over 90 mins by oxygen consumption rate by seahorse assay. Format: mitochondria, Mitochondria.
The test system of another series is L6. Description: Induction of mitochondrial uncoupling in rat L6 cells assessed as oxygen consumption rate up to 50 uM measured over 90 mins by oxygen consumption rate by seahorse assay relative to <= 50 uM BAM15. To be noted: Mitochondria. A digest of the protocol: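 L6 rat myoblasts were seeded at 3.5 × 10⁴ cells/well and left to adhere overnight. Medium was switched to unbuffered DMEM with pyruvate and glutamine, pH 7.4, and cells were equilibrated 1 h at 37°C without CO₂. One concentration per well, 2 wells per condition, OCR followed over 90 min. The first three post-injection readings were averaged to build the dose curve. AUC above baseline was expressed relative to BAM15 run on each plate; EC50 came from a Hill fit with the bottom fixed at 100% baseline.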

Series [2] relates to Mus musculus. Description: Improvement in liver fibrosis in Stelic C57BL/6 mouse model of streptozotocin-induced NASH assessed as effect on plasma AST level at 10 mg/kg/day, po for 21 days. Format: functional, organism-based.
For series [3], the system named is Mus musculus. Description: Effect on liver weight in Stelic C57BL/6 mouse model of streptozotocin-induced NASH at 10 mg/kg/day, po for 21 days. The format is ADME, organism-based. The following applies: in vivo, 504 h.
For series [4], the system named is Mus musculus. Description: Effect on ballooning in Stelic C57BL/6 mouse model of streptozotocin-induced NASH at 10 mg/kg/day, po for 21 days. To be noted: in vivo, 504 h. Format: ADME, organism-based.
Series [5] has as its system Mus musculus. Description: Induction of hyperglycemia in Stelic C57BL/6 mouse model of streptozotocin-induced NASH at 10 mg/kg/day, po for 21 days. The format is organism-based. To be noted: in vivo, 504 h.
Series [6] deals with Mus musculus. Description: Improvement in liver fibrosis in Stelic C57BL/6 mouse model of streptozotocin-induced NASH assessed as effect on liver Cd146 mRNA expression at 10 mg/kg/day, po for 21 days. Format: functional, organism-based.
Series [7] relates to Mus musculus. Description: Improvement in liver fibrosis in Stelic C57BL/6 mouse model of streptozotocin-induced NASH assessed as liver fibrosis score at 10 mg/kg/day, po for 21 days by Picrosirius ed staining based assay (reference value: 0.91 +/- 0.25). The format is functional.
Series [8] has as its system Mus musculus. Description: Improvement in liver fibrosis in Stelic C57BL/6 mouse model of streptozotocin-induced NASH assessed as effect on liver Gfap mRNA expression at 10 mg/kg/day, po for 21 days. The format is functional, organism-based.
In series [9] the test system is Mus musculus. The series is described as follows: Effect on body weight in Stelic C57BL/6 mouse model of streptozotocin-induced NASH at 10 mg/kg/day, po for 21 days. Format: ADME, organism-based. The following applies: in vivo, 504 h.
In series [10] the test system is Mus musculus. The series is described as follows: Effect on food intake in Stelic C57BL/6 mouse model of streptozotocin-induced NASH assessed as reduction in food intake at 10 mg/kg/day, po for 21 days. Format: ADME, organism-based. On the set-up: scale not given: the % may be the effect or the level left. The following applies: in vivo, 504 h.
Series [11] concerns Mus musculus. Description: Improvement in liver fibrosis in Stelic C57BL/6 mouse model of streptozotocin-induced NASH assessed as NAS score at 10 mg/kg/day, po for 21 days (reference value: 4.6 +/- 0.7). The format is functional.
Series [12] has as its system Mus musculus. The series is described as follows: Improvement in liver fibrosis in Stelic C57BL/6 mouse model of streptozotocin-induced NASH assessed as reduction in plasma triglyceride at 10 mg/kg/day, po for 21 days. Format: functional, organism-based.
The test system of series [13] is Mus musculus. Description: Improvement in liver fibrosis in Stelic C57BL/6 mouse model of streptozotocin-induced NASH assessed as increase in plasma cholesterol at 10 mg/kg/day, po for 21 days. The format is functional, organism-based.

Activity calls are given as the source filed them. The rule behind the calls is not given here.

As a reminder, the EC50 is the concentration giving half of the maximal effect. `Fc1cc(Nc2nc3nonc3nc2Nc2ccc(C(F)(F)F)c(F)c2)ccc1C(F)(F)F`: the EC50 in series [1] was found to be 1700 nM.
Turning to `FC(F)(F)c1cc(Nc2nc3nonc3nc2Nc2cc(C(F)(F)F)cc(C(F)(F)F)c2)cc(C(F)(F)F)c1`, in series [1], the EC50 worked out at 6100 nM.
The same measure, in the same setting: to `Fc1ccccc1Nc1nc2nonc2nc1Nc1cc(C(F)(F)F)cc(C(F)(F)F)c1` belongs less than 370 nM.
In the case of `CCOc1ccc(Nc2nc3nonc3nc2Nc2ccccc2F)cc1`, the EC50 in series [1] came to 3800 nM.
Consider `Fc1ccccc1Nc1nc2nonc2nc1Nc1ccccn1`, for which the Activity in the series on L6 turned out to be 20%. Also, the EC50 in [1] was found to be 9000 nM.
For `Fc1ccccc1Nc1nc2nonc2nc1NC1CCCCC1`, the EC50 in series [1] came to 13400 nM.
On to `COc1ccc(Nc2nc3nonc3nc2Nc2ccc(OC)cc2)cc1`, for which the Activity in the series with L6 worked out at 14%. In [1], the EC50 was more than 100000 nM.
Consider `Oc1ccc(F)c(Nc2nc3nonc3nc2Nc2ccccc2F)c1`, for which the Activity in the series on L6 came to 45%. Further, the EC50 in [1] came to 30000 nM.
The corresponding values for `Fc1ccccc1Nc1nc2nonc2nc1Nc1ccccc1C(F)(F)F` are 57% and 1400 nM.
The like results for `Fc1ccccc1Nc1nc2nonc2nc1Nc1ccccc1` were, in that order, 65% and 2200 nM.
On to `FC(F)(F)Oc1cccc(Nc2nc3nonc3nc2Nc2cccc(OC(F)(F)F)c2)c1`, for which the Activity in the series on L6 came to 53%. The EC50 in series [1] stood at 1100 nM.
As to `CCc1ccc(Nc2nc3nonc3nc2Nc2ccc(CC)cc2)cc1`, the EC50 in [1] amounted to 3900 nM.
On the same count and under the same terms, to `Fc1cc(F)c(Nc2nc3nonc3nc2Nc2c(F)cc(F)cc2F)c(F)c1` belongs 1100 nM; to `Fc1ccccc1Nc1nc2nonc2nc1Nc1ccc(OC(F)(F)F)cc1`, 1300 nM.
As for `FC(F)(F)c1ccccc1Nc1nc2nonc2nc1Nc1ccccc1C(F)(F)F`, the Activity in the series on L6 was 39%. Also, the EC50 in series [1] is 1000 nM.
The like results for `FC(F)(F)c1cccc(Nc2nc3nonc3nc2Nc2cccc(C(F)(F)F)c2)c1` were, in that order, 28% and 700 nM.
Turning to `Cc1cccc(Nc2nc3nonc3nc2Nc2ccccc2F)c1`, in [1], the half-maximal effective concentration (EC50) stood at 1500 nM.
Consider `CCOc1cccc(Nc2nc3nonc3nc2Nc2cccc(OCC)c2)c1`, for which the Activity in the series with L6 stood at 45%. Also, the EC50 in series [1] turned out to be 10100 nM.
`Fc1cc(I)ccc1Nc1nc2nonc2nc1Nc1ccc(I)cc1F`: in series [1], the EC50 worked out at 8800 nM.
Same read-out and setting: to `COc1cccc(Nc2nc3nonc3nc2Nc2ccccc2F)c1` belongs 830 nM.
Regarding `Fc1ccccc1Nc1nc2nonc2nc1Nc1cccc(OC(F)(F)F)c1`, the Activity in the series on L6 was found to be 8%. Further, in [1], the EC50 was 600 nM.
For `O=C(Nc1ccc(Nc2nc3nonc3nc2Nc2ccccc2F)cc1)C(F)(F)F`, the EC50 in series [1] was found to be 4100 nM.
In the case of `COc1cccc(Nc2nc3nonc3nc2Nc2cccc(OC)c2)c1`, the Activity with L6 is 43%. The EC50 in [1] was more than 100000 nM.
With `Fc1cc(C(F)(F)F)ccc1Nc1nc2nonc2nc1Nc1ccc(C(F)(F)F)cc1F`, in series [1], the EC50 was less than 1000 nM.
For the compound `Fc1ccccc1Nc1nc2nonc2nc1Nc1cccc(C(F)(F)F)c1F`, in series [1], the EC50 is less than 370 nM.
For the compound `Fc1ccc(Nc2nc3nonc3nc2Nc2ccccc2F)c(F)c1`, the Activity with L6 was found to be 22%. Further, the EC50 in series [1] is 300 nM.
Regarding `Fc1ccccc1Nc1nc2nonc2nc1Nc1ccc(C(F)(F)F)cc1`, the EC50 in series [1] was found to be 270 nM.
`Fc1ccc(Nc2nc3nonc3nc2Nc2ccccc2F)cc1`: the Activity with L6 worked out at 65%. In addition, the EC50 in series [1] worked out at 2300 nM.
As to `Cc1cccc(Nc2nc3nonc3nc2Nc2cccc(C)c2)c1`, the Activity in the series with L6 was found to be 22%. In addition, the EC50 in [1] came to 2100 nM.
As for `FC(F)(F)Oc1ccc(Nc2nc3nonc3nc2Nc2ccc(OC(F)(F)F)c(Br)c2)cc1Br`, the EC50 in [1] came to 2200 nM.
For the compound `Fc1ccccc1Nc1nc2nonc2nc1Nc1ccccc1OC(F)(F)F`, in the series on L6, the Activity was 67%. In addition, in series [1], the EC50 was found to be 1700 nM.
Consider `Fc1cc(F)cc(Nc2nc3nonc3nc2Nc2cc(F)cc(F)c2)c1`, for which the EC50 in series [1] is less than 1000 nM.
Same read-out and setting: to `Cc1ccccc1Nc1nc2nonc2nc1Nc1ccccc1C` belongs 2300 nM; to `Fc1cc(Br)ccc1Nc1nc2nonc2nc1Nc1ccc(Br)cc1F`, less than 3000 nM.
In the case of `COc1ccc(Nc2nc3nonc3nc2Nc2ccccc2F)cc1`, the Activity with L6 was 52%. Besides, the EC50 in [1] was determined as 1600 nM.
Consider `Fc1ccc(C(F)(F)F)cc1Nc1nc2nonc2nc1Nc1cc(C(F)(F)F)ccc1F`, for which the EC50 in [1] is less than 1000 nM.
Take `Cc1ccc(Nc2nc3nonc3nc2Nc2ccc(C)c(C)c2)cc1C`: the EC50 in series [1] was more than 100000 nM.
As to `C1CCC(Nc2nc3nonc3nc2NC2CCCC2)C1`, the Activity in the series with L6 worked out at 20%. In series [1], the concentration for a half-maximal effect (EC50) is 45000 nM.
Take `CCOc1ccccc1Nc1nc2nonc2nc1Nc1ccccc1F`: the Activity in the series with L6 was determined as 15%. Besides, in series [1], the EC50 was found to be 5600 nM.
Regarding `CCCc1nc2c(C)cc(-c3nc4ccccc4n3C)cc2n1Cc1ccc(-c2ccccc2C(=O)O)cc1` [TELMISARTAN], the result with Mus musculus [2], in the series with Mus musculus [6] and in the series with Mus musculus [8] was inactive. The Activity entry with Mus musculus [3] is given as “Toxic”; in the series on Mus musculus [4], “Non-Toxic”; in the series on Mus musculus [5] it was “Toxic”; in the series with Mus musculus [7] it was 0.6; in the series with Mus musculus [9], “Toxic”; in the series on Mus musculus [10], 23%. Further, the Activity in the series on Mus musculus [11] is 2.9. Moreover, the outcome in the series with Mus musculus [12] and in the series with Mus musculus [13] was Active.
Take `Fc1ccccc1Nc1nc2nonc2nc1NCCC(F)(F)F`: the EC50 in [1] was more than 100000 nM.
In the case of `Cc1ccc(Nc2nc3nonc3nc2Nc2ccc(C)cc2)cc1`, the Activity with L6 came to 59%. Further, the EC50 in series [1] is more than 20000 nM.
With `Cc1ccccc1Nc1nc2nonc2nc1Nc1ccccc1F`, the Activity with L6 came out at 58%. For the same compound, the EC50 in series [1] turned out to be 1100 nM.
As for `Cc1ccc(Nc2nc3nonc3nc2Nc2ccccc2F)cc1`, in [1], the concentration for a half-maximal effect (EC50) turned out to be 2100 nM.
As for `FC(F)(F)Oc1ccc(Nc2nc3nonc3nc2Nc2ccc(OC(F)(F)F)cc2)cc1`, the Activity in the series with L6 worked out at 14%. Further, in series [1], the EC50 was less than 5000 nM.
As for `Fc1ccccc1Nc1nc2nonc2nc1Nc1cccc(C(F)(F)F)c1`, in series [1], the EC50 was less than 1000 nM.
Turning to `Fc1ccccc1Nc1nc2nonc2nc1Nc1cccc(F)c1F`, the Activity in the series with L6 was found to be 15%. In addition, the EC50 in [1] was found to be 500 nM.
In the case of `CCOc1cccc(Nc2nc3nonc3nc2Nc2ccccc2F)c1`, the Activity with L6 is 28%. In addition, in series [1], the EC50 worked out at 2200 nM.
